In the library only some 2.9% were active in any assay of this set; here they are far more common.
DDE Tn6 FP inh: DD(E)-Tn6 binding inhibition, primary FP screen. Fibrin DD(E) TRITC-Tn6 fluorescence polarization displacement. inhibition, % at 8.3 µM. 0.21% of 370,000 active. AID 720509;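 active means inhibition above a per-campaign cutoff: mean of compounds within control limits plus 3 SD, cut at about 15% in these data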;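 further: 0% = median of all compound wells on the plate and 100% = blocking peptide control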
proKLK7 act: proKLK7 (human) activation, primary screen; P49862; purified proKLK7, EDANS-DABCYL substrate fluorescence; 100% is mature enzyme control, 0% vehicle; activation, % at 7 µM; 0.9% of 370,000 active; AID 652039;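 active means activation above the mean of all tested compounds plus 3 SD, computed per campaign excluding outliers beyond control limits, cut at about 13% in these data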
Tn7 DDE FP: inhibitors of Tn7 peptide binding to human fibrin DD(E); 0.13% of 370,000 active; inhibition, % at 8.3 µM; AID 720508; FP displacement of FITC-Tn7 peptide from fibrin DD(E); 0% = median of compound wells per plate; P02675;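 active means inhibition above the mean of compounds falling within the control limits plus 3 SD of them, cut at about 14% in these data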;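 further: 0% = plate median of compound wells and 100% = 10 µM Aha-Tn7 peptide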
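Assay system: Fibrin-DD(E) protein isolated from polymerized human fibrin clots; read-out basis: percent inhibition; medium: Tris/NaCl/CaCl2 buffer, pH 7.8; signal: FP measurement; incubation: 10 min plus 3 h, room temperature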
CRFBP-R2 agonist: CRF-BP/CRF-R2 complex agonism; HEK293 CRF-R2/CRF-BP, calcium dye fluorescence (FLIPR); percent of saturating CRF peptide response; activation, % at 13.2 µM; 0.46% of 350,000 active; AID 588473;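 active means activation of at least 50%, plus an integration ratio under a set limit after plate pattern correction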;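 further: plate controls were neutral control wells without compound for no effect and CRF at EC100 for full effect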
CRFR2-BP antag: antagonists of CRF-binding protein/CRF-R2 receptor complex; HEK293 CRF-R2/CRF-BP, CRF-induced calcium fluorescence; inhibition, % at 11.8 µM; 0.59% of 350,000 active;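 active means inhibition of the ligand-induced calcium signal above about 50% at the single tested concentration, limit read from the data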
CendR NRP1 mod: modulators of CendR peptide binding to human neuropilin-1 | AID 602438 | inhibition, % at 25 µM | 0.85% of 360,000 active | FAM-RPARPAR peptide binding to NRP-1, fluorescence polarization;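 active means inhibition or corrected inhibition above about 18%, plus a signal ratio from 0.5 to 1.5, limit read from the data, passing the limit was not always enough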
Target sequence (O14786 whole entry, looked up): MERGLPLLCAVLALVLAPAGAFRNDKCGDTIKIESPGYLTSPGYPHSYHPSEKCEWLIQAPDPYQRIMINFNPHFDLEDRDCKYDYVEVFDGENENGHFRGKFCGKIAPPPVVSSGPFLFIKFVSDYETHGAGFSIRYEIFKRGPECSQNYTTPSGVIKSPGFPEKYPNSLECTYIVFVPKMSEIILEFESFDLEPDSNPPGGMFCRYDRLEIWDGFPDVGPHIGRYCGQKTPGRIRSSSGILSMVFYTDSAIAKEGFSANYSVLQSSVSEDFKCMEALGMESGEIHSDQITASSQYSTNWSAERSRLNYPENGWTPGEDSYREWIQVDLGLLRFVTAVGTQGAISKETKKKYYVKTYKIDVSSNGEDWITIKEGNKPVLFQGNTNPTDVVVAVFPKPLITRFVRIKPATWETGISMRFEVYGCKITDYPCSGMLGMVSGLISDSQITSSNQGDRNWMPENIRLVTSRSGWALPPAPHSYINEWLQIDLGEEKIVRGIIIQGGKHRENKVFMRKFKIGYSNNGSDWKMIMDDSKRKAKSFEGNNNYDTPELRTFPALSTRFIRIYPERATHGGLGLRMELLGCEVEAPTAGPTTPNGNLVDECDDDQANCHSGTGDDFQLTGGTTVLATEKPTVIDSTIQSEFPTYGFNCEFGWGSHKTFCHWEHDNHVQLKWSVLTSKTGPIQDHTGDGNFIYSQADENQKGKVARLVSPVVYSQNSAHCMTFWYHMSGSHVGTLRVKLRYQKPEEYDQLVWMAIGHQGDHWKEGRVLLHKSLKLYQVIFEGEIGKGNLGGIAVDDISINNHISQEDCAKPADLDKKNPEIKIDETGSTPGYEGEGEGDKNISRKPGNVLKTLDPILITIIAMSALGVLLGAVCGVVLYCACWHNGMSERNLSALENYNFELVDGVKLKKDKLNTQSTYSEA
Numbers without * were called inactive; x = no result given.

SMILES | DDE Tn6 FP inh | proKLK7 act | Tn7 DDE FP | CRFBP-R2 agonist | CRFR2-BP antag | CendR NRP1 mod
C=C1C[C@@]23CCC4[C@@](C)(CCC[C@@]4(C)C(=O)O)C2CC[C@]1(O)C3 (stereo partly drawn) | 7 | 0 | -7 | -1 | 4 | 32*
Nc1nc2c(ncn2[C@@H]2O[C@H](C(=O)N[C@H](Cc3ccccc3)C(=O)NCc3ccc4c(c3)OCO4)[C@@H](O)[C@H]2O)c(=O)[nH]1 | 8 | 0 | -2 | x | x | x
CCN(CC)c1ccc2cc(-c3nc4ccccc4n3C)c(=O)oc2c1 | 4 | -2 | 1 | 248* | -239 | -53
COc1ccc(Cc2nnc(NC(=O)Nc3ccc(C)cc3)s2)cc1OC | 2 | -1 | -2 | 2 | 83* | 2
COc1ccc2nc3cccc(OC)c3nc2c1 | 4 | -1 | -1 | 19 | 3 | 31*
N#C/C(=C\c1ccc(O)cc1)c1nc2ccccc2o1 | -8 | 0 | -8 | 23 | 3 | -203
C[C@@H](NC(=O)c1[nH]cnc1C(=O)Nc1cccc(Cl)c1)c1ccccc1 | -4 | 0 | -2 | 0 | 0 | 26*
O=C(c1cccs1)N1CC[C@H]2[C@H](CCCN2Cc2ccc(F)cc2)C1 | 7 | 0 | 3 | x | x | x
O=S1(=O)CCOC[C@H](Cc2ccccc2)N1Cc1ccccc1F | -4 | 0 | -5 | 0 | 5 | 28*
Cc1cc(N2CCN(C(=O)OC(C)(C)C)C[C@H]2C)ccc1N1CCS(=O)(=O)CC1 | -6 | 0 | 0 | x | x | x
CC(C)(C)OC(=O)[C@H](Cc1ccccc1)NC(=O)c1[nH]cnc1C(=O)Nc1cccc(Cl)c1 | -1 | 0 | -2 | 7 | -8 | 23*
Cc1cccc(C)c1NC(=O)C1(C)CCC(=O)N1C1CCN(Cc2ccccc2)CC1 (stereo not drawn) | -9 | 1 | 4 | x | x | 21*
CCCCNC(=O)CCn1c(=O)c2ccccc2n(Cc2ccccc2C)c1=O | -8 | 0 | 0 | -2 | 65* | 9
COc1ccc2c3c(cccc13)N(C)N=C2C | 2 | -41 | 6 | 8 | -9 | 63*
COc1ccc(NC(=O)N2CCCc3ccccc32)c(OC)c1 | -5 | 0 | -1 | -2 | 22 | -3
O=C(NN=Cc1ccccc1C(F)(F)F)c1cc(-c2ccc(Cl)cc2)n[nH]1 | 6 | 0 | 1 | x | x | x
CCN1CCN(CC2CC3C=CC2C3)CC1 (stereo not drawn) | -3 | 0 | -9 | 2 | -13 | 31*
O=C(c1ccccc1)N1CCC2CCN(CCc3ccccc3)CC21 (stereo not drawn) | 6 | 0 | 5 | x | x | x
COc1ccc(CC(=O)NC(=S)Nc2cccc(CO)c2)cc1 | -6 | 0 | 4 | 29 | -25 | -3
CCCCCCCCN1C(=O)[C@@H](CC(=O)NCc2cccc(C(F)(F)F)c2)C[C@@]2(C(=O)OC)C1=C[C@H](C(C)C)O[C@@H]2C1CC1 | 4 | 0 | 1 | x | x | x
CCOc1ccc(CN2CCN(Cc3[nH]c4ccccc4c3C)CC2CCO)cc1 (stereo not drawn) | 3 | 0 | 0 | -2 | -48 | 38*
CC(C)(CNC(=O)c1ccc(Br)o1)CNC(=O)c1ccc(Br)o1 | 5 | 1 | -10 | -1 | 76* | 2
CCOc1cc(OCC)cc(C(=O)N2CCC[C@@H]2C(=O)N2CCC[C@@H]2C(=O)NCc2cccc(OC)c2)c1 | -4 | 0 | 3 | x | x | x
O=C(Cn1c(-c2ccccc2Cl)nc2ccccc21)Nc1cccc(Cl)c1 | 5 | -1 | -5 | 2 | 8 | 21*
O=C(N[C@H](Cc1ccccc1)C(=O)N1CCN(CC(=O)N2CCCC2)CC1)[C@H]1O[C@@H](n2ccc(=O)[nH]c2=O)[C@H](O)[C@@H]1O | 1 | 0 | 4 | x | x | x
SMILES | DDE Tn6 FP inh | proKLK7 act | Tn7 DDE FP | CRFBP-R2 agonist | CRFR2-BP antag | CendR NRP1 mod
CC(C)(C)OC(=O)C[C@H]1C/C=C\C[C@H](CC(=O)N(CCO)Cc2ccccc2)C(=O)N[C@@H](Cc2ccccc2)COC1=O | -2 | 0 | 1 | 0 | -3 | 30*
Nc1nc2cc3c(cc2cc1C(=O)NCc1ccc(F)cc1)OCO3 | x | x | x | x | x | -28
Cc1ccc(C)c(NC(=O)Cn2cnc3c(oc4ccccc43)c2=O)c1 | -3 | 0 | 2 | -4 | 52* | -13
O=C1C=CC(=O)c2c(O)c(N3CCN(CCOCCO)CC3)c(Br)c(O)c21 | 31* | 1 | 2 | 3 | 1 | 65*
N#Cc1ccc(OCc2nnc(SCC(=O)c3ccccc3)n2-c2ccccc2)cc1 | -3 | 0 | 1 | 0 | 29 | 31*
CCCC1CCC2(CCCN2CCOC(=S)NCc2cccc(C)c2)CC1 (stereo not drawn) | -1 | x | -2 | x | x | x
COc1ccc(-c2cn(CCC(=O)O)c(-c3ccc(Cl)nc3)n2)cc1 | 1 | 0 | -5 | -1 | 5 | 2
COC(=O)[C@]12C[C@H](CC(=O)NCc3cccc(C(F)(F)F)c3)C(=O)N(Cc3ccco3)C1=C[C@H](C1CCCC1)O[C@@H]2C | 9 | 1 | -5 | x | x | x
COC(=O)C1=C(C)N(C)C(=NCc2ccc3c(c2)OCO3)NC1c1ccc(F)cc1 (stereo not drawn) | -4 | -1 | -6 | x | x | x
O=c1nc2ccc(Cl)cn2c2ccc(S(=O)(=O)N3CCCCC3)cc12 | 0 | -9 | -2 | -1 | 1 | -5
Fc1ccccc1N1CCN(c2cnc3ccccc3n2)CC1 | 0 | 0 | 1 | 4 | 2 | 24*
COC/C=C/C1=CC2=CC(=O)C(C)(OC(=O)c3cnc4ccccc4n3)C(=O)C2=CN1CCOC (stereo not drawn) | 6 | 1 | 0 | 3 | -3 | 32*
Cc1ccc(C(=O)O)cc1NC(=S)NC(=O)c1ccc(-c2ccc(Cl)cc2)o1 | -8 | 0 | 0 | 0 | 2 | -37
COc1cccc(CNC(=O)[C@H]2CCCN2C(=O)[C@H]2CCCN2C(=O)c2ccccc2C(F)(F)F)c1 | 1 | 0 | -5 | x | x | x
Cc1ccc(Cn2cc(CN(C(C)(C)C)S(=O)(=O)c3ccc(F)cc3Br)nn2)cc1 | 5 | 1 | 4 | x | x | x
CCOC(=O)c1cn2nc(-c3ccc(OCC)cc3)cc2nc1C1CCN(C(=O)OC(C)(C)C)CC1 | 6 | 0 | -2 | -1 | -25 | 2
Cc1cccc(CSc2nnc(-c3cnccn3)n2C)c1 | -6 | 0 | -3 | -2 | -2 | 38*
CC(C)(C)C1CCc2c(sc(NC(=O)C3CC=CCC3C(=O)O)c2C#N)C1 (stereo not drawn) | -4 | 0 | -4 | -3 | 61* | -20
O=C(Nc1ccccc1)OCCN1C(=O)CCC12CCC(c1ccccc1)CC2 (stereo not drawn) | -2 | 0 | 1 | x | x | x
CCC(=O)Nc1cccc(-n2nnnc2SCC(=O)N2CCCCC2)c1 | -8 | 0 | 10 | 89* | -164 | -8
COC(=O)[C@]12C[C@H](CC(=O)N3CCN(C(=O)c4ccco4)CC3)C(=O)N(Cc3ccco3)C1=C[C@H](C(C)C)O[C@@H]2C1CC1 | -6 | 0 | 4 | x | x | x
CCCN(CC(=O)Nc1ccccc1C)C(=O)c1ccc(C2SCCS2)cc1 | 2 | 0 | 0 | 0 | 1 | 26*
Cc1ccc([N+](=O)[O-])cc1N=Nc1c(-c2ccc([N+](=O)[O-])cc2)[nH]n(C(N)=S)c1=O | x | x | x | 51* | 112* | -8
Cc1onc(-c2ccccc2)c1C(=O)NNC(=S)NC(=O)/C=C/c1ccccc1 | 0 | 0 | -8 | 66* | -26 | 13
